According to publication PMC6054836 (Molecular Vision, 2018):
Read-outs that look alike come from different tables or passages of the source.

Experiments:
[1] = molecular target: PKCβ2 (Homo sapiens, UniProt P05771); experiment: In vitro PKC inhibition assay; type: biochemical; conditions: read-out: IC50 PKCβ2; purified human recombinant PKCβ2, 15 min, room temperature
Procedure, shortened: (§1)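 Purified human recombinant PKC isoforms incubated at room temperature with ATP and isoform-specific substrates (25 to 400 nM) plus increasing concentrations of test compound (C8–C18 alkyl benzyl quaternary ammonium class). TR-FRET detection (LANCE or HTRF). Percent inhibition of control activity; IC50 and Hill coefficient from nonlinear Hill-equation fits of mean replicate values.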

[2] = molecular target: PKCβ1 (Homo sapiens, UniProt P05771); experiment: In vitro PKC inhibition assay; type: biochemical; conditions: read-out: IC50 PKCβ1; purified human recombinant PKCβ1, 30 min, room temperature
PKCβ1, sequence (P05771 whole entry): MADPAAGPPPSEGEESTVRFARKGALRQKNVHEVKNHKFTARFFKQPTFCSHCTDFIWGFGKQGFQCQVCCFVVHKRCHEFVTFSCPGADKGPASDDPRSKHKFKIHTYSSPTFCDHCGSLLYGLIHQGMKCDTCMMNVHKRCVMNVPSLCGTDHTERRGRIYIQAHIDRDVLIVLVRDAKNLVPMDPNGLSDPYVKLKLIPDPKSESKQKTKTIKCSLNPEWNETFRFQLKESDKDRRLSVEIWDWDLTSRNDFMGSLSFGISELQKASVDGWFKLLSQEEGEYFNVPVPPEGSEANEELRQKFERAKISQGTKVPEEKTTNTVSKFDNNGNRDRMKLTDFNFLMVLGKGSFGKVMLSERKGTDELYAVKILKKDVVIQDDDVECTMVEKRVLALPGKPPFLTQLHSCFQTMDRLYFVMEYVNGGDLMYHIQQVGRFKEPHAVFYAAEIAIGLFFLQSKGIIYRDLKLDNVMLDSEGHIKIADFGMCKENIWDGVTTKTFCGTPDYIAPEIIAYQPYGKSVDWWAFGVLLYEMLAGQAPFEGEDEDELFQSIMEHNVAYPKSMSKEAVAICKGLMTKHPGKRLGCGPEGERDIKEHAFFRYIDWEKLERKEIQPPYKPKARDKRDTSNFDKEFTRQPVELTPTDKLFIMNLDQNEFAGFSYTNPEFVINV
Procedure, shortened: as §1

[3] = molecular target: PKCα (Homo sapiens, UniProt P17252); experiment: In vitro PKC inhibition assay; type: biochemical; conditions: read-out: IC50 PKCα; purified human recombinant PKCα, 15 min, room temperature
Procedure, shortened: as §1

[4] = molecular target: PKCδ (Homo sapiens, UniProt Q05655); experiment: In vitro PKC inhibition assay; type: biochemical; conditions: read-out: IC50 PKCδ; purified human recombinant PKCδ, 30 min, room temperature
PKCδ, sequence (Q05655 whole entry): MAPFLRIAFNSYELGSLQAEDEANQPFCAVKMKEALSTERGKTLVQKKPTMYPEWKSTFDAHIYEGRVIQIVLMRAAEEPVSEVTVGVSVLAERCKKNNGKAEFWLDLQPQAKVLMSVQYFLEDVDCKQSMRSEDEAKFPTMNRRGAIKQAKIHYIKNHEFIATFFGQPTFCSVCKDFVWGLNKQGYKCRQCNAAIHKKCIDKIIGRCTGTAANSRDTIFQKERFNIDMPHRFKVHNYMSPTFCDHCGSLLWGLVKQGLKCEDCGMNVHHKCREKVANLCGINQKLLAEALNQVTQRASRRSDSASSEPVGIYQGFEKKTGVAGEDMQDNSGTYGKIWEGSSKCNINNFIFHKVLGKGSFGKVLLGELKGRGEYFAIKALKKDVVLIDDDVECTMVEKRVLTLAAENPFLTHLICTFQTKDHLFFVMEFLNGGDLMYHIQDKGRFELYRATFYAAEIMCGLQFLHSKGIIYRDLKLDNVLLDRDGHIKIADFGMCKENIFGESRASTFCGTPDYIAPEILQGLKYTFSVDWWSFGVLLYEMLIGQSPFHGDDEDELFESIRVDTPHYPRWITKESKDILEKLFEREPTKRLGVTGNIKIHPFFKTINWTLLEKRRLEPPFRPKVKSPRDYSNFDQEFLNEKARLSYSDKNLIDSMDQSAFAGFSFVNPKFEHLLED
Procedure, shortened: as §1

[5] = test system: PBMCs (LPS); experiment: Marker secretion inhibition in LPS-stimulated PBMCs; type: cell-based; conditions: Homo sapiens, PBMC
Procedure, shortened: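 PBMCs were Ficoll-isolated from one donor's blood and cultured in RPMI 1640 with 10% heat-inactivated FBS, 2 mM glutamine and pen/strep at 37 °C, 5% CO2. Test compound was given in a 30-min preincubation, then in fresh medium with LPS for 24 h. IL-6, IL-8 and IL-12 in supernatant were measured by flow-cytometric bead array. Results are % inhibition versus stimulated cells, mean ± SEM of triplicates.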

PKCβ2, sequence (P05771 1-673 isoform P05771-2): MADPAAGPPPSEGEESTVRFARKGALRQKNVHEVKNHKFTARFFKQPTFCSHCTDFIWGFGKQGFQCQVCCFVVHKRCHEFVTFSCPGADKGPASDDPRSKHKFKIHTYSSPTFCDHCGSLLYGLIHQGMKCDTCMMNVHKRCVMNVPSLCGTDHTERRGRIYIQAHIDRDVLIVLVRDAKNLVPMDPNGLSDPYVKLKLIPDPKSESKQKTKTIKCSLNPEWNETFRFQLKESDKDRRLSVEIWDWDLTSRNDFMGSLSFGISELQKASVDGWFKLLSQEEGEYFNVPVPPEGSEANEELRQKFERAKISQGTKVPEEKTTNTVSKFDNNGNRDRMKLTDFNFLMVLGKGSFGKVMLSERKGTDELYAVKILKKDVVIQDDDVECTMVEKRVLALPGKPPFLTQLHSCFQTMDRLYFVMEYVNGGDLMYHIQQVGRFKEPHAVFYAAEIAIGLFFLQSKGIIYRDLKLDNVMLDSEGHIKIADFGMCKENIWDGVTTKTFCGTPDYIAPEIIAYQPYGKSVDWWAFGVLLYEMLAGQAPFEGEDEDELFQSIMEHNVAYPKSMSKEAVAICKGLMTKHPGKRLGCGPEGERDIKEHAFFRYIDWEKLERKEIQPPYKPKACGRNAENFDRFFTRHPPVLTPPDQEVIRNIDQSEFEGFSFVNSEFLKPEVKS

Compound: CCCCCCCC[N+](C)(C)Cc1ccccc1 [C8]
- IC50 [1]: > 101 µM
- IC50 [2]: > 101 µM
- IC50 [3]: > 141 µM

Compound: CCCCCCCCCC[N+](C)(C)Cc1ccccc1 [C10]
- IC50 [4]: > 128 µM
- IC50 [1]: > 101 µM
- IC50 [2]: > 101 µM
- IC50 [3]: > 128 µM

Compound: CCCCCCCCCCCC[N+](C)(C)Cc1ccccc1 [C12]
- IC50 [4]: > 118 µM
- IC50 [1]: 58.8 µM
- IC50 [2]: 58.8 µM
- IC50 [3]: 22.6 µM

Compound: CCCCCCCCCCCCCC[N+](C)(C)Cc1ccccc1 [C14]
- IC50 [4]: > 109 µM
- IC50 [1]: 14.1 µM
- IC50 [2]: 10.1 µM
- IC50 [3]: 5.4 µM

Compound: CCCCCCCCCCCCCCCC[N+](C)(C)Cc1ccccc1 [C16 (CKC), cetalkonium chloride]
- IC50 [1]: > 101 µM
- IC50 [2]: > 101 µM

Compound: CCCCCCCCCCCCCCCCCC[N+](C)(C)Cc1ccccc1 [C18]
- IC50 [1]: 39.3 µM
- IC50 [2]: 74.6 µM
- IC50 [3]: 11.7 µM

Compound: C[C@@H]1C[C@H]2[C@@H]3CCC4=CC(=O)C=C[C@]4(C)[C@@]3(F)[C@@H](O)C[C@]2(C)[C@@]1(O)C(=O)CO [DXM, dexamethasone]
- inhibition at 0.1 µM ([5]; read-out: % of marker secretion inhibition, IL6): 72 ± 1%
- inhibition at 0.1 µM ([5]; read-out: % of marker secretion inhibition, IL8): 68 ± 2%
- inhibition at 0.1 µM ([5]; read-out: % of marker secretion inhibition, IL12): 97 ± 1%
- inhibition at 0.1 µM ([5]; read-out: % of marker secretion inhibition, TNFα): 85 ± 1%
